Laboratory results: PMC9075408 (Journal of the American Heart Association: Cardiovascular …, 2021)

Tests used:
[1] = system: rats resuscitated from cardiac arrest; experiment: CPR outcomes and survival in rat model of electrically induced CA/CPR; type: in vivo
[2] = system: rats resuscitated from cardiac arrest; experiment: Neurological deficit score; type: in vivo, rat; details: 24, 48, 72, and 96 hours post-ROSC, all time points; score 0 (normal) to 500 (brain death)
[3] = system: kynurenine pathway (IDO, tryptophan→kynurenine step)
[4] = system: rats resuscitated from cardiac arrest; experiment: Plasma high-sensitivity cardiac troponin T; type: in vivo, rat; details: median [quartile 1–quartile 3]
Procedure, shortened: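 Arterial blood was drawn from the femoral cannula into K3-EDTA tubes 15 min before CA and at 4 and 96 h post-ROSC. Rats had received gavage test compound (800 mg/kg per dose) or carboxymethylcellulose vehicle 16 and 2 h pre-CA, then 8 min CA and 8 min CPR. Plasma hs-cTnT was measured by electrochemiluminescence immunoassay and analysed by ordinary 2-way ANOVA with Sidak test.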

[5] = system: rats resuscitated from cardiac arrest; experiment: Hemodynamics; type: in vivo, rat; details: mean±SD
[6] = system: kynurenine pathway (IDO, tryptophan→kynurenine step); details: 96 hours post-ROSC
[7] = system: rats resuscitated from cardiac arrest; experiment: Myocardial function by transthoracic echocardiography in CA/CPR rats; type: in vivo, rat
Procedure, shortened: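 Rats were pretreated by gavage with test compound (800 mg/kg per dose) or 1% carboxymethylcellulose 16 and 2 h before 8 min untreated CA and 8 min CPR. At 4 and 96 h post-ROSC, LV systolic function was assessed by transthoracic M-mode, 2D, pulsed, color and tissue Doppler echocardiography. Anaesthesia at 96 h was intraperitoneal thiopental 50 mg/kg, with 10 mg/kg recall doses if needed. Analysis used ordinary 2-way ANOVA with Sidak post hoc.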

[8] = system: IL1β and Arg1 mRNA, brain cortex; experiment: Inflammatory gene expression; type: in vivo, rat; details: brain cortex 96 hours post-ROSC; not statistically significant
Procedure, shortened: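 Male Sprague-Dawley ex-breeder rats underwent 8 min untreated CA and 8 min CPR after gavage with test compound (800 mg/kg per dose) or 1% carboxymethylcellulose vehicle 16 and 2 h before CA; naive rats served as controls. At 96 h post-ROSC, cortical RNA was analysed by SYBR Green real-time PCR with exon-spanning primers and Gapdh reference. Results were calculated by ΔΔCt as fold induction, mean±SD, n=4-6/group, Kruskal-Wallis/Dunn's.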

[9] = Plasma and hippocampal levels of 1-DL-MTRP by HPLC-MS/MS in CA/CPR rats; type: in vivo; details: rat
[10] = 2 oral doses of 800 mg/kg 16 and 2 hours before CA, 15 minutes pre-CA and 2 hours post-ROSC
[11] = 2 oral doses of 800 mg/kg 16 and 2 hours before CA, 96 hours post-ROSC

Q: Which results are given for `Cn1cc(CC(N)C(=O)O)c2ccccc21` (racemic) [1‐DL‐MTRP, 1‐methyl‐DL‐tryptophan]?
A: Resuscitation, no./total ([1]; 800 mg/kg by gavage 16 and 2 h before CA, 8 min CA, 8 min CPR): 15/17; Time to ROSC ([1]; median [quartile 1–quartile 3]): 481 [370–482] s; 4-h survival, no./resuscitated ([1]; rat, in vivo): 15/15; 96-h survival, no./resuscitated ([1]; rat, in vivo): 10/15; Shocks to ROSC ([1]; rat, in vivo): 1 no.; animals that survived up to 96 hours after CA ([1]; vehicle 62%): 66%; successfully resuscitated animals ([1]; vehicle 84%): 88%; NDS values vs vehicle-treated rats [2]: lower; plasma kynurenine levels, % lower than in vehicle-treated rats ([3]; 15 minutes pre-CA, P=0.0243): 24%; plasma kynurenine levels following CA vs vehicle-treated rats ([3]; PR 2 hours and PR 96 hours, same time points): markedly lower than in vehicle‐treated rats; hs-cTnT ([4]; PR 4 h): 4965 [2978–5242] pg/mL; hs-cTnT ([4]; PR 96 h): 64 [36–278] pg/mL; hs-cTnT ([4]; Pre-CA): 98 [66–111] pg/mL; CPP ([5]; PR 10 min): 57±21 mm Hg; DAP ([5]; PR 10 min): 57±21 mm Hg; HR ([5]; PR 10 min): 237±54 beats per min; MAP ([5]; PR 10 min): 76±20 mm Hg; SAP ([5]; PR 10 min): 103±17 mm Hg; CPP ([5]; PR 1 h): 84±9 mm Hg; DAP ([5]; PR 1 h): 84±9 mm Hg; HR ([5]; PR 1 h): 335±12 beats per min; MAP ([5]; PR 1 h): 96±9 mm Hg; SAP ([5]; PR 1 h): 117±9 mm Hg; CPP ([5]; PR 2 h): 81±12 mm Hg; DAP ([5]; PR 2 h): 81±12 mm Hg; HR ([5]; PR 2 h): 360±20 beats per min; MAP ([5]; PR 2 h): 96±13 mm Hg; SAP ([5]; PR 2 h): 118±12 mm Hg; CPP ([5]; PR 3 h): 75±15 mm Hg; DAP ([5]; PR 3 h): 74±15 mm Hg; HR ([5]; PR 3 h): 358±23 beats per min; MAP ([5]; PR 3 h): 89±16 mm Hg; SAP ([5]; PR 3 h): 111±18 mm Hg; CPP ([5]; PR 4 h): 73±20 mm Hg; DAP ([5]; PR 4 h): 78±15 mm Hg; HR ([5]; PR 4 h): 351±51 beats per min; MAP ([5]; PR 4 h): 94±17 mm Hg; SAP ([5]; PR 4 h): 115±17 mm Hg; CPP ([5]; Pre-CA): 109±13 mm Hg; DAP ([5]; Pre-CA): 114±12 mm Hg; HR ([5]; Pre-CA): 375±34 beats per min; MAP ([5]; Pre-CA): 127±13 mm Hg; SAP ([5]; Pre-CA): 151±13 mm Hg; hippocampal kynurenine levels vs vehicle-treated rats ([6]; P=0.0409, comparable to naive rats): significantly lower than in vehicle‐treated rats; hippocampal 5-HT concentrations ([6]; vs naive rats): superimposable to those measured in naive rats; LVEF ([7]; PR 4 h): 36.8±3.2%; LVEF ([7]; PR 96 h): 75.3±3.2%; Arg1 gene expression [8]: tendency towards an increase; CA-induced IL1β upregulation (mRNA) [8]: slightly reduced; 1-DL-MTRP plasma concentration, average [9, 10]: 34 µg/mL; 1-DL-MTRP plasma concentration, range [9, 10]: 20 to 40 µg/mL; 1-DL-MTRP hippocampal concentration, average [9, 11]: 11.4 µg/g; 1-DL-MTRP plasma concentration, average [9, 11]: 21 µg/mL; drug levels (plasma and brain) as molar concentrations ([9]; 96 hours post-ROSC): 52 to 96 µM
